An excerpt weighted towards active compounds, which were near 4% of everything screened.
GRIN3A LBD mod: NR3A (human) ligand-binding domain modulation; Tm shift relative to glycine control, % at 25 µM; NR3A LBD differential scanning fluorimetry, Tm shift; 0% = protein alone, 100% = glycine-bound protein; hit rate 2.5% among 340,000;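 active means melting temperature shift of at least 10% of the positive control shift, at one fixed dose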
iPSC survival up: hiPSC single-cell survival enhancement; ATPlite luminescence; 100% = ROCK inhibitor wells, 0% = DMSO; survival enhancement, % at 20 µM; hit rate 0.044% among 360,000; AID 602274; in the data active means survival enhancement above about 18%;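 further: cells exposed to compounds for 16 hours before the ATP read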
Cardio protect: modulators protecting cardiomyocytes from myocardial damage; H9c2 cardiomyocytes, H2O2 injury protection, ATPLite, 2 h; protection from H2O2 cell death, % at 20 µM; hit rate 0.63% among 360,000; AID 588492;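 active means compounds giving at least 50% protection of heart cells from peroxide-induced death in the single-dose screen, raw or plate-pattern-corrected value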;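 further: 0% = DMSO wells with peroxide and 100% = DMSO wells without peroxide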
Arrestin-AP2 inh: inhibitors of human beta-arrestin and AP2 interaction | FITC-arrestin peptide / GST-AP2 beads, flow cytometry; AP2 beta2 appendage carries R879A mutation | inhibition, % at 10 µM | hit rate 0.31% among 340,000 | AID 504490;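 active means inhibition above a set limit, near 3 SD of compounds lacking own fluorescence, cut at about 54% in these data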;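 further: plate controls were DMSO wells for no effect and 5 µM unlabelled arrestin peptide for full effect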
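System: GST-AP2 R879A glutathione beads. Medium: PBS with 0.05% Tween 20 and 0.1% BSA. Also added: FITC-arrestin peptide, 50 nM. Incubation: 12 min plus 1 h, RT. Measured by: high-throughput flow cytometry of beads, ex 488, em 535 nm. Evaluation: percent drop in bead-associated FITC signal.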
SENP1 FRET inh: SENP1 (human) catalytic domain inhibition. recombinant SENP1 catalytic domain, CyPet-SUMO1-YPet FRET cleavage. hit rate 0.21% among 360,000. inhibition, % at 10 µM;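 active means inhibition at least 30% at 10 µM, raw YFP signal under a set limit, fluorescence ratio 0.5 to 1.5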;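 further: 0% = enzyme with DMSO and 100% = no enzyme wells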
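material = recombinant human SENP1 catalytic domain, His6-tagged | quantity = 20 pM enzyme | reagent = 25 nM SUMO1 FRET substrate | compound dosing = 10 µM single point, 0.5% DMSO | timing = 50 min enzyme reaction, room temperature, light-protected | detection = FRET, CFP and YFP emission | control set = no-enzyme low, enzyme-DMSO high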
FAS-TE inh: FAS thioesterase (human) inhibition; inhibition, % at 15 µM; recombinant FAS-TE, OMFH fluorogenic substrate, fluorescence endpoint; P49327; hit rate 0.67% among 360,000;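 active means compounds whose normalised, plate-corrected inhibition of enzyme fluorescence in the single-dose primary screen is 50% or more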;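 further: 0% = DMSO with enzyme and 100% = substrate without enzyme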
Target sequence (P49327 whole entry, looked up): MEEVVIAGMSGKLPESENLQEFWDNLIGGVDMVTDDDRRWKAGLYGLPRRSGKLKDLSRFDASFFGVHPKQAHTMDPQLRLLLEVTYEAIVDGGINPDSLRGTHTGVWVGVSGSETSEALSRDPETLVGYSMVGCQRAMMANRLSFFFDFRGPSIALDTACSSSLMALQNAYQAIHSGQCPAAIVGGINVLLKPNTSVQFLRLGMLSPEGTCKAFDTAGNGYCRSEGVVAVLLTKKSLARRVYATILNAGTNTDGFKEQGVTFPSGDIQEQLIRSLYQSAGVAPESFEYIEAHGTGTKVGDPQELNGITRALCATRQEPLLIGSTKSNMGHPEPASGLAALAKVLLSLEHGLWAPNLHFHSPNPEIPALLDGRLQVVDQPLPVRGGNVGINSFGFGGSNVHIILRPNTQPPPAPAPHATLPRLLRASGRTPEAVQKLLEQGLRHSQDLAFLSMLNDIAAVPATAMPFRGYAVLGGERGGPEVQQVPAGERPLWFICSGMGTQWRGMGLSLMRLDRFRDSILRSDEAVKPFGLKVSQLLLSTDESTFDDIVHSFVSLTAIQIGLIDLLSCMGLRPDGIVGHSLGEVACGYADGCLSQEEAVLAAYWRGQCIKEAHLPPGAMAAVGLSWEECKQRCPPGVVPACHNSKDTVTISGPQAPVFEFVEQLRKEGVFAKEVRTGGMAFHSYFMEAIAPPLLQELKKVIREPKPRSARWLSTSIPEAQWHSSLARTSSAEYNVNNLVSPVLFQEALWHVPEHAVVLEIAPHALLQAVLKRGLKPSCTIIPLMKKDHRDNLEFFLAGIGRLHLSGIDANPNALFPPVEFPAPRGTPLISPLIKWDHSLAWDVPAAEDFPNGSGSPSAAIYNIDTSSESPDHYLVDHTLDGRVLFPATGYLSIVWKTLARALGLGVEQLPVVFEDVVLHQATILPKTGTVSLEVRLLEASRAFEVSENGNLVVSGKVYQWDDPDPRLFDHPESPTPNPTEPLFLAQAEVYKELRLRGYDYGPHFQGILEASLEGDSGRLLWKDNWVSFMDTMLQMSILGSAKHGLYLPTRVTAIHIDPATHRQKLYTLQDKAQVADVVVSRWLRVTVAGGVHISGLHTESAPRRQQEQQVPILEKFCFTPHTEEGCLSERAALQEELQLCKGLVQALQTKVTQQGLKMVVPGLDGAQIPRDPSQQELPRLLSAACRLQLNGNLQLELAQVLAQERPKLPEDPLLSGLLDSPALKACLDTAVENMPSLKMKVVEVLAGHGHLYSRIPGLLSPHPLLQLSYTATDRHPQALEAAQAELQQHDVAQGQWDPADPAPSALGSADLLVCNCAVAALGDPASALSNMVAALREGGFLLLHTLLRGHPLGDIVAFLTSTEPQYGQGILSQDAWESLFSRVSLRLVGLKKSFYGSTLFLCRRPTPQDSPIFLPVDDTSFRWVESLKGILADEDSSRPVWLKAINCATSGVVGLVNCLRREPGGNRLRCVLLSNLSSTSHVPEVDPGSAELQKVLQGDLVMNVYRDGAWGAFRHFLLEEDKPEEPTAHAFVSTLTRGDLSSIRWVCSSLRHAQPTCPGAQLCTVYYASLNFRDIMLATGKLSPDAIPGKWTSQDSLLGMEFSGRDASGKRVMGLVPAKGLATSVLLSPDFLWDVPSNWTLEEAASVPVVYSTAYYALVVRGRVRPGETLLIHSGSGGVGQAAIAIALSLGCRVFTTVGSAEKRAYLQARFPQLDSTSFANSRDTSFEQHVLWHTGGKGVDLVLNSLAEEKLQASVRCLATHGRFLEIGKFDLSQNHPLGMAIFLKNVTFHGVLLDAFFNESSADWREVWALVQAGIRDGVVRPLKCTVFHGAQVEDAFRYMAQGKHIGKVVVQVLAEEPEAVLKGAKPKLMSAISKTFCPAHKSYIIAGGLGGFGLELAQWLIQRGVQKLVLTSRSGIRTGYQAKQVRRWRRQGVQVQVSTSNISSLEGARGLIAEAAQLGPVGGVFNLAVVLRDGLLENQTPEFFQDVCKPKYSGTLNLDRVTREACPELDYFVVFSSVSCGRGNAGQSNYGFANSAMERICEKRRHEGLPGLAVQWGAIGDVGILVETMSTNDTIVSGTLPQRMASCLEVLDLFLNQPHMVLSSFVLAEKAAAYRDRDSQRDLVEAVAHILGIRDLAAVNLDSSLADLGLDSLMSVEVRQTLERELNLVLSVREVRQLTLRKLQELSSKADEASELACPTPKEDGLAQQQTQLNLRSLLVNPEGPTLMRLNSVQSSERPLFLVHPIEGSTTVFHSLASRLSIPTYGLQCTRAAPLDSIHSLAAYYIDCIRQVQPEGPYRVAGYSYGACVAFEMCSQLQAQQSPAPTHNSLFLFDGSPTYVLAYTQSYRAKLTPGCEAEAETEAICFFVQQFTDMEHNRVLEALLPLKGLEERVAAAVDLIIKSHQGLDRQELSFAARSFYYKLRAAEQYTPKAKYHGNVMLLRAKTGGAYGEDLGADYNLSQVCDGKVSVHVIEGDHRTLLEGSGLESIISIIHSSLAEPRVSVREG
An asterisk follows results filed as active; · = no result shown.

SMILES	GRIN3A LBD mod	iPSC survival up	Cardio protect	Arrestin-AP2 inh	SENP1 FRET inh	FAS-TE inh
CC(=O)N(c1ccccc1)c1ccccc1[N+](=O)[O-]	·	-2	-2	·	-14	-7
CCC(=O)Nc1nnc(SCC(=O)N2c3ccccc3CC2C)s1 (stereo not drawn)	0	-1	-1	22	1	-6
Cc1nn(-c2ccccc2)c(C)c1/C=N/NC(=O)c1cccs1	0	1	11	2	1	-2
C[C@H]1NC(=O)[C@@]2(C)[C@H](c3ccccc3)[C@H]3COc4ccccc4[C@@H]3N2C1=O	2	0	1	1	0	-14
Oc1ccc(/C=C/c2nc(-c3ccccc3O)n(-c3ccccc3)n2)cc1	14*	0	-22	2	-2	23
COc1ccc(/C=N/NC(=O)c2cccnc2)cc1CN1CCc2ccccc2C1	1	0	69*	24	-8	-1
COc1ccc(Nc2nc(N)c([N+](=O)[O-])c(NCCO)n2)cc1	1	0	22	3	3	-4
Cc1ccc(C)c(N=Cc2cc3c(cc2[N+](=O)[O-])OCO3)c1	-3	2	63*	7	-20	-33
CCC(C)(O)c1cnc(CC(C)C)c(=O)n1O (stereo not drawn)	·	0	0	·	-2	3
CN1CCOc2c1cnn(CCO)c2=O	·	-1	4	·	3	-3
COc1ccc(Br)cc1CNC(C)c1ccccc1 (stereo not drawn)	21*	0	-1	-4	0	-6
CCOc1ccc(CCN2C(=S)N([C@@H](CC(C)C)CN3CCCC3CN3C(=S)NC[C@@H]3Cc3ccccc3)C[C@@H]2CC(C)C)cc1 (stereo partly drawn)	·	-1	·	·	-2	-123
COc1cc(/C=N/NC(=O)c2[nH]nc3c2CCc2ccccc2-3)ccc1O	29*	0	54*	-3	0	8
Oc1c(Cl)cc(Cl)cc1/C=N/c1nccs1	6	1	61*	3	-24	-3
Cn1cc([C@]2(O)C(=O)Nc3ccc(Br)cc32)c2ccccc21	·	·	·	·	1	·
COc1cc(/C=N/NC(=O)c2cccnc2)ccc1OS(=O)(=O)c1cc(C)ccc1C	-43	3	62*	9	1	15
Fc1ccc(/C=C\c2nccc3c2[nH]c2ccccc23)cc1	13*	0	-26	-16	-85	36
Cc1sc(NC(=O)Nc2ccccc2)c(C(N)=O)c1C	13*	0	-12	10	1	2
CCCCCn1c(NC(=O)c2ccco2)c(S(=O)(=O)c2ccc(C)cc2)c2nc3ccccc3nc21	15*	0	-21	9	-23	21
O=C1C=CC(=NN=C(c2ccccc2)c2ccccc2)C=C1	·	0	-10	·	1	24
O=C(NNC(=S)Nc1ccc(Br)cc1)c1ccc(N2CCOCC2)c([N+](=O)[O-])c1	19*	5	2	9	0	3
c1ccc(Cn2nnnc2C(c2cccnc2)N2CCN(C3CCCCC3)CC2)cc1 (stereo not drawn)	-1	1	79*	6	-2	-6
COc1cc(-c2cc(C(=O)N3CCN(c4ccccn4)CC3)c3ccccc3n2)cc(OC)c1OC	1	-3	65*	3	3	16
Fc1ccc2cc(-c3ccsc3)ncc2c1	35*	-1	-9	26	-2	12
Cc1oc(-c2ccccc2)cc1C(=O)Nc1cccc(/C=C/C(=O)O)c1	-14	-2	-4	21	0	8
SMILES	GRIN3A LBD mod	iPSC survival up	Cardio protect	Arrestin-AP2 inh	SENP1 FRET inh	FAS-TE inh
Cc1nc(Nc2ccc(S(N)(=O)=O)cc2)sc1-c1ccccc1	16*	2	-15	4	0	12
Cc1nc2ccccc2c(=O)n1/N=C/c1ccc2ccccc2c1O	-10	-1	57*	-11	-33	20
COc1cc(/C=N/NC(=O)c2ccc(CSc3nc4ccccc4[nH]3)cc2)ccc1O	5	1	52*	6	3	0
CCc1nc2ccc(C(=O)NCCCN3CCCC3=O)cn2c1N(C)C(=O)Nc1ccccc1OC	·	1	-10	·	-2	-6
Cc1ccc(C)c(S(=O)(=O)N2CCN(C(=O)CCc3nc4ccccc4c(=O)[nH]3)CC2)c1	-2	1	57*	2	-6	0
Cc1ccccc1C(=O)OC(C)C(=O)NCc1ccc2c(c1)OCO2 (stereo not drawn)	0	0	8	29	1	0
CCCS(=O)(=O)NC(=O)C1(C)CCCN(C(=O)C(C)(C)Oc2ccc(Cl)cc2)C1 (stereo not drawn)	·	-1	-2	·	1	-2
CCCCCNC(=O)C1CC=CCC1C(=O)O (stereo not drawn)	12*	1	8	6	1	-2
Cc1cc(Nc2ccc(Cl)cc2)nc(-c2ccccc2O)n1	35*	0	-9	17	-2	27
CN(C(=O)COC(=O)/C=C/c1ccccc1)C1CCS(=O)(=O)C1 (stereo not drawn)	·	-1	-2	·	1	-7
COCCNC(=O)[C@@]1(C)C=C[C@@H](Cc2ccccc2)N1C(=O)c1ccccc1	-4	5	-1	9	-4	-13
COc1cc(/C=N/Nc2ccc(C(=O)O)cc2)ccc1O	27*	1	-10	-6	-1	-7
CCC1CCCCN1S(=O)(=O)c1ccc(NC(=O)c2cccnc2)cc1 (stereo not drawn)	4	-1	1	12	2	2
CCN(CC)C(=O)C1=C(C)N(Cc2ccc(C(C)(C)C)cc2)C(=O)C(CC(=O)NCc2cccs2)C1 (stereo not drawn)	·	6	-10	·	4	3
O=C(NCC1CCCO1)c1ccccc1NS(=O)(=O)c1ccc(Br)s1 (stereo not drawn)	1	-1	-6	14	0	16
COc1ccc2nc(Nc3ccccc3OC)sc2c1	19*	-1	-17	-13	0	11
Cc1ccc(-c2cc(C(F)(F)F)n3ncc(C(=O)N4CCN(C)CC4)c3n2)cc1	1	1	13	-3	-2	-5
COc1ccc(-c2noc(CN(C)S(=O)(=O)c3ccccc3)n2)cc1OC	-1	-1	55*	8	-3	6
CCOc1ccc(NC(=O)C2=C(C)NC(=S)NC2c2ccc(O)c(OC)c2)cc1 (stereo not drawn)	13*	-1	0	-6	-1	-6
C=CCN1CCc2c(cc(O)c(O)c2Cl)C(c2ccccc2)C1 (stereo not drawn)	-1	1	76*	1	1	-8
CC(/C=C1\SC(=S)N(NC(=O)c2cccc(O)c2)C1=O)=C\c1ccccc1	22*	-1	-2	-2	-3	9
Oc1ccc(C[C@H]2CNC(=S)N2CC2CCCN2C[C@H](Cc2ccccc2)N2C[C@H](Cc3ccc(O)cc3)N(CCc3ccccc3)C2=S)cc1 (stereo partly drawn)	31*	-1	-13	-1	1	-92
Cc1ccc(/C=N/NC(=O)CCCOc2ccc(Cl)cc2Cl)cc1[N+](=O)[O-]	9	4	-20	-4	3	28

Screens: PubChem, several laboratories
